One block for each compound: values may come before it.
Experiments:
[1] = assay type: in vivo, rat; conditions: 4 h after oral DFP-11207 53.4 mg/kg
Outline: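 AZ521 xenograft-bearing nude rats received 53.4 mg/kg (75 μmol/kg) test compound orally and were killed at 1, 2, 4, 8 and 12 h. Serum, small intestine and tumour were taken. Tissues were homogenised in 10 mM potassium phosphate-buffered saline (pH 7.2) and spun at 9,000× g for 30 min. Supernatants were extracted with 4 volumes of ethyl acetate, dried at 40°C, redissolved, and assayed for CTA and 5-FU by HPLC.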

[2] = test system: CYP1A2, CYP2A6, CYP2E1, CYP3A4; assay type: in vitro ADME; conditions: 100 µM inhibitor; EM-FU 1 mM; human liver microsomes
[3] = test system: CoLo320DM cells; assay type: cell-based, human; conditions: 1-100 µM, 1 µM [6-3H] 5-FU, 37°C, 45 min
Outline: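 CoLo320DM cells in RPMI-1640 were incubated at 37°C for 45 min with 1 μM [6-3H]5-FU (37 kBq), alone or with 1–100 μM test compound or CTA. Acid was added and the mixture centrifuged. The neutralised acid-soluble fraction was run on silica TLC and the FUMP spot counted. RNA-incorporated label in the precipitate was extracted by the Schneider method. Results are means of duplicate assays.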

[4] = target: T1, orotate phosphoribosyltransferase (OPRT) (Homo sapiens, UniProt P11172); conditions: cited from earlier work
T1 sequence (P11172 1-480): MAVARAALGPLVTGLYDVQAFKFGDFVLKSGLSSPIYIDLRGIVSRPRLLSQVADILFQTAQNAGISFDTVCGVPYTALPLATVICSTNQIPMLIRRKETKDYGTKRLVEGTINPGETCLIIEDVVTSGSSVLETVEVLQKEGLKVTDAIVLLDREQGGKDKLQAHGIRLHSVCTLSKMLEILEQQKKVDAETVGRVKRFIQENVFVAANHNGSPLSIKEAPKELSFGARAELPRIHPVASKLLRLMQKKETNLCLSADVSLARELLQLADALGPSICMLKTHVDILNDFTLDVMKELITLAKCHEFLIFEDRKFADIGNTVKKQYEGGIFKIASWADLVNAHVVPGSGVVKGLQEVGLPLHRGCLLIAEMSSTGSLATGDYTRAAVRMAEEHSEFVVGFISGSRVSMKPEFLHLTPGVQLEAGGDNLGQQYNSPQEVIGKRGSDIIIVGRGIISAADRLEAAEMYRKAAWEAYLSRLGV

[5] = assay type: in vitro ADME; conditions: rat serum, liver and small intestine homogenates
Outline: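 Test compound (1 mM) was incubated at 37°C with rat serum or 20% (w/v) liver or small-intestine homogenates for 10, 20, 30 and 60 min. Reactions were stopped with 10% TCA and spun at 3,000× g for 10 min. Supernatants were neutralised with 2 M KOH, and EM-FU, CDHP, CTA and 5-FU were measured by HPLC. Results are means of duplicate assays.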

[6] = Conversion of EM-FU to 5-FU by rat liver microsomes; assay type: in vitro ADME; conditions: 1 mM, 60 min
Outline: (§1)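 EM-FU (1 mM) was incubated for 60 min with liver microsomes (0.85 mg protein) from each species, with tegafur as positive control. 5-FU formed was quantified by HPLC. Assays were run in triplicate and reported as mean ± SD.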

[7] = Conversion of EM-FU to 5-FU by monkey liver microsomes; assay type: in vitro ADME; conditions: 1 mM, 60 min
Outline: as §1

[8] = Conversion of EM-FU to 5-FU by human liver microsomes; assay type: in vitro ADME; conditions: 1 mM, 60 min
Outline: as §1

[9] = Conversion of EM-FU to 5-FU by dog liver microsomes; assay type: in vitro ADME; conditions: 1 mM, 60 min
Outline: as §1

Inhibition of the conversion of EM-FU to 5-FU [2]: strongly inhibited
Compound: O=c1ccc2ccccc2o1 [coumarin]

Inhibition of the conversion of EM-FU to 5-FU [2]: strongly inhibited
Compound: O=[N+]([O-])c1ccc(O)cc1 [p-nitrophenol]

Inhibition of incorporation of 5-FU into RNA [3]: did not inhibit | Inhibition of intracellular phosphorylation of 5-FU [3]: did not inhibit
Compound: O=C(O)c1cc(O)nc(O)c1 [CTA, citrazinic acid]
Inhibition of OPRT activity (5-FU phosphorylation) in cell-free tumor extract [4]: strongly inhibit

The next lines start with the compound.

Compound: O=c1[nH]cc(F)c(=O)[nH]1 [5-FU, 5-Fluorouracil]
5-FU level in small intestine compared with CTA [1]: almost equal level | 5-FU levels in blood and tumor compared with CTA [1]: much higher than CTA

Compound: toleandomycin
Inhibition of the conversion of EM-FU to 5-FU [2]: strongly inhibited

Compound: CCOCn1cc(F)c(=O)[nH]c1=O [EM-FU, 1-ethoxymethyl-5-fluorouracil]
Production of 5-FU from EM-FU by this enzymatic reaction [5]: not produced | Conversion rate of EM-FU to 5-FU [6]: 30 to 60 pmol/min/mg | Conversion rate of EM-FU to 5-FU [7]: 30 to 60 pmol/min/mg | Conversion rate of EM-FU to 5-FU [8]: 30 to 60 pmol/min/mg | Conversion rate of EM-FU to 5-FU [9]: lowest conversion rate

Compound: O=c1cc(-c2ccccc2)oc2c1ccc1ccccc12 [α-naphthoflavone]
Inhibition of the conversion of EM-FU to 5-FU [2]: strongly inhibited
